Assay results published in ChEMBL document CHEMBL2331436, “Antimicrobial phenolics and unusual glycerides from Helichrysum italicum subsp. microphyllum” (2013).
≈ marks a conversion by molar mass, not a printed value.

How the values were obtained:
Assay type in all cases: functional
Staphylococcus aureus [1] = assay: Antibacterial activity against Staphylococcus aureus XU212 overexpressing TetK tetracycline efflux pump after 18 hrs by MTT assay; conditions: XU212, 18 h
Method in brief: (§1)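 MIC by broth microdilution in Mueller-Hinton broth with 20 mg/L Ca2+ and 10 mg/L Mg2+. Strains were grown overnight on nutrient agar at 37 °C. Agents were dissolved in DMSO, diluted in broth to a 512 mg/L stock, and serially diluted to a final 128−0.25 range with inoculum. Plates ran in duplicate for 18 h at 37 °C, then […] methanolic MTT for 30 min, scored by blue colour.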

Staphylococcus aureus [2] = assay: Antibacterial activity against Staphylococcus aureus RN4220 overexpressing MsrA macrolide efflux protein after 18 hrs by MTT assay; conditions: RN4220, 18 h; method in brief: as §1
Staphylococcus aureus [3] = assay: Antibacterial activity against epidemic methicillin-resistant Staphylococcus aureus EMRSA-15 after 18 hrs by MTT assay; conditions: EMRSA-15, 18 h; method in brief: as §1
Staphylococcus aureus [4] = assay: Antibacterial activity against Staphylococcus aureus ATCC 25923 after 18 hrs by MTT assay; conditions: ATCC 25923, 18 h
Method in brief: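 Strain grown overnight at 37 °C on nutrient agar before assay. MIC by broth microdilution in Mueller-Hinton broth with 20 mg/L Ca2+ and 10 mg/L Mg2+. Agents in DMSO, diluted in MHB to a 512 mg/L stock, then serially diluted to a final 128−0.25 […]. Duplicates, 18 h at 37 °C, then 5 mg/L methanolic MTT for 30 min; colour read-out.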

Staphylococcus aureus [5] = assay: Antibacterial activity against epidemic methicillin-resistant Staphylococcus aureus EMRSA-16 after 18 hrs by MTT assay; conditions: EMRSA-16, 18 h; method in brief: as §1
Staphylococcus aureus [6] = assay: Antibacterial activity against Staphylococcus aureus 1199B overexpressing NorA pump after 18 hrs by MTT assay; method in brief: as §1

SMILES | MIC (Staphylococcus aureus [1]) | MIC (Staphylococcus aureus [2]) | MIC (Staphylococcus aureus [3]) | MIC (Staphylococcus aureus [4]) | MIC (Staphylococcus aureus [5]) | MIC (Staphylococcus aureus [6])
C=C(COC(=O)CCC(C)C)[C@H]1Cc2cc(C(C)=O)ccc2O1 | > 128 µg/mL | > 128 µg/mL | > 128 µg/mL | > 128 µg/mL | > 128 µg/mL | > 128 µg/mL
C=C(COC(=O)C(C)C)[C@H]1Cc2cc(C(C)=O)ccc2O1 | > 128 µg/mL | > 128 µg/mL | > 128 µg/mL | > 128 µg/mL | > 128 µg/mL | > 128 µg/mL
C=C(COC(=O)C(C)CC)[C@H]1Cc2cc(C(C)=O)ccc2O1 (stereo partly specified) | > 128 µg/mL | > 128 µg/mL | > 128 µg/mL | > 128 µg/mL | > 128 µg/mL | > 128 µg/mL
COC(=O)/C=C/c1ccc(OC/C=C(\C)CCC=C(C)C)cc1 | > 128 µg/mL | > 128 µg/mL | > 128 µg/mL | > 128 µg/mL | > 128 µg/mL | > 128 µg/mL
COC(=O)/C=C\c1ccc(OC/C=C(\C)CCC=C(C)C)cc1 | > 128 µg/mL | > 128 µg/mL | > 128 µg/mL | > 128 µg/mL | > 128 µg/mL | > 128 µg/mL
CCCc1oc(=O)c(C(C)c2c(O)c(CC=C(C)C)c(O)c(C(C)=O)c2O)c(O)c1C(C)C (stereo unspecified) | 128 µg/mL (≈ 279 µM) | 32 µg/mL (≈ 69.8 µM) | 32 µg/mL (≈ 69.8 µM) | 128 µg/mL (≈ 279 µM) | 128 µg/mL (≈ 279 µM) | 32 µg/mL (≈ 69.8 µM)
CCCc1oc(=O)c(C(c2ccccc2)c2c(O)c(CC=C(C)C)c(O)c(C(C)=O)c2O)c(O)c1C(C)C (stereo unspecified) | 4 µg/mL (≈ 7.68 µM) | 2 µg/mL (≈ 3.84 µM) | 6 µg/mL (≈ 11.5 µM) | 8 µg/mL (≈ 15.4 µM) | 8 µg/mL (≈ 15.4 µM) | 16 µg/mL (≈ 30.7 µM)
CCc1oc(=O)c(Cc2c(O)c(CC=C(C)C)c(O)c(C(C)=O)c2O)c(O)c1CC | 16 µg/mL (≈ 38.4 µM) | 2 µg/mL (≈ 4.8 µM) | 2 µg/mL (≈ 4.8 µM) | 1 µg/mL (≈ 2.4 µM) | 2 µg/mL (≈ 4.8 µM) | 1 µg/mL (≈ 2.4 µM)
CCc1c(C)oc(=O)c(C(C)c2c(O)c(CC=C(C)C)c(O)c(C(C)=O)c2O)c1O (stereo unspecified) | > 128 µg/mL | 128 µg/mL (≈ 307 µM) | 128 µg/mL (≈ 307 µM) | 64 µg/mL (≈ 154 µM) | 128 µg/mL (≈ 307 µM) | 128 µg/mL (≈ 307 µM)
CCCCCC(=O)C(c1c(O)c(CC=C(C)C)c(O)c(C(C)=O)c1O)c1c(O)c(CC)c(C)oc1=O (stereo unspecified) | 16 µg/mL (≈ 32 µM) | 8 µg/mL (≈ 16 µM) | 16 µg/mL (≈ 32 µM) | 8 µg/mL (≈ 16 µM) | 8 µg/mL (≈ 16 µM) | 16 µg/mL (≈ 32 µM)
C=C(COC(C)=O)[C@H]1Cc2cc(C(C)=O)ccc2O1 | > 128 µg/mL | > 128 µg/mL | > 128 µg/mL | > 128 µg/mL | > 128 µg/mL | > 128 µg/mL
CCc1oc(=O)c(Cc2c(O)c(CC=C(C)C)c(O)c(C(C)=O)c2O)c(O)c1C [ARZANOL] | 4 µg/mL (≈ 9.94 µM) | 2 µg/mL (≈ 4.97 µM) | 4 µg/mL (≈ 9.94 µM) | 1 µg/mL (≈ 2.48 µM) | 2 µg/mL (≈ 4.97 µM) | 1 µg/mL (≈ 2.48 µM)
CCc1oc(=O)c(Cc2c(O)c3c(c(C(C)=O)c2O)OC(C)(C)CC3)c(O)c1C [CYCLOARZANOL A] | 128 µg/mL (≈ 318 µM) | 32 µg/mL (≈ 79.5 µM) | 128 µg/mL (≈ 318 µM) | 32 µg/mL (≈ 79.5 µM) | > 128 µg/mL | 128 µg/mL (≈ 318 µM)
CCc1oc(=O)c(Cc2c(O)c(C(C)=O)c(O)c3c2OC(C)(C)CC3)c(O)c1C [CYCLOARZANOL B] | > 128 µg/mL | > 128 µg/mL | > 128 µg/mL | > 128 µg/mL | > 128 µg/mL | > 128 µg/mL
CCc1oc(=O)c(Cc2c(O)c(C)c(CC)oc2=O)c(O)c1C [HELIPYRONE] | > 128 µg/mL | 12 µg/mL (≈ 37.5 µM) | > 128 µg/mL | 64 µg/mL (≈ 200 µM) | 128 µg/mL (≈ 400 µM) | > 128 µg/mL
CCc1oc(OC)c(Cc2c(O)c(CC=C(C)C)c(O)c(C(C)=O)c2O)c(=O)c1C [METHYLARZANOL] | > 128 µg/mL | > 128 µg/mL | > 128 µg/mL | > 128 µg/mL | > 128 µg/mL | > 128 µg/mL
CCC(C)C(=O)C(C)c1oc(=O)c(C)c(O)c1C (stereo unspecified) [MICROPYRONE] | > 128 µg/mL | 128 µg/mL (≈ 507 µM) | > 128 µg/mL | > 128 µg/mL | 128 µg/mL (≈ 507 µM) | > 128 µg/mL
C=C(COC(=O)CCCCCCCC)[C@H]1Cc2cc(C(C)=O)ccc2O1 [NONANOYLBITALIN A] | > 128 µg/mL | > 128 µg/mL | > 128 µg/mL | > 128 µg/mL | > 128 µg/mL | > 128 µg/mL
CCn1cc(C(=O)O)c(=O)c2cc(F)c(N3CCNCC3)cc21 [NORFLOXACIN] | 8 µg/mL (≈ 25.1 µM) | 0.5 µg/mL (≈ 1.57 µM) | 0.5 µg/mL (≈ 1.57 µM) | 0.5 µg/mL (≈ 1.57 µM) | 128 µg/mL (≈ 401 µM) | 32 µg/mL (≈ 100 µM)
C=C(COC(=O)CCCCCCC/C=C\CCCCCCCC)[C@H]1Cc2cc(C(C)=O)ccc2O1 [OLEOYLBITALIN A] | > 128 µg/mL | > 128 µg/mL | > 128 µg/mL | > 128 µg/mL | > 128 µg/mL | > 128 µg/mL
C=C(COC(=O)CC)[C@H]1Cc2cc(C(C)=O)ccc2O1 [PROPANOYLBITALIN A] | > 128 µg/mL | > 128 µg/mL | > 128 µg/mL | > 128 µg/mL | > 128 µg/mL | > 128 µg/mL
